In the library only some 2% were active in any assay of this set; here they are far more common.
PKA-R1A act = activators of PKA-R1A complex; P00514+P68181; PKA-R1A dissociation, Cy5-IP20 fluorescence polarization; scaled: DMSO 0%, 113 µM cGMP 100%; activation, % at 11.4 µM; 340,000 compounds, 0.083% hits;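 active means percent activation above the mean of all tested compounds plus 3 SD, cut at about 19% in these data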;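 further: higher means more PKAc released from R1A so a rise in polarization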
CAL PDZ FP-1 = blocks peptide binding to human CAL PDZ domain | Q9HD26 | inhibition, % at 20 µM | 330,000 compounds, 0.02% hits | purified CAL PDZ, TMR-peptide fluorescence polarization, 1 h | AID 504414;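 active means highest replicate inhibition of at least 40%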;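 further: plate controls were DMSO neutral control wells for no effect and unlabeled competitor peptide control wells for full effect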
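Test system: tagged CAL PDZ domain / Buffer or medium: sodium phosphate/NaCl buffer pH 7.4 with TCEP, IgG, Thesit / Reagent: TMR-labelled reporter peptide T*-PRC34 bound in PDZ groove / Compound dosing: single point, 20 µM / Schedule: 1 h incubation at room temperature before polarization reading / Technique: fluorescence polarization (mP) / Benchmarks: unlabelled peptide, DMSO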
CAL PDZ FP-2 = blocks peptide binding to the human CAL PDZ domain; purified CAL PDZ, TMR-peptide fluorescence polarization, 1 h; AID 602252; 300,000 compounds, 0.92% hits; Q9HD26; inhibition, % at 24.9 µM;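 active means mean inhibition of at least 30% with at least half of replicates also reaching 30%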;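 further: 0% = DMSO neutral control and 100% = excess unlabeled competitor peptide PRC23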
PKA-R2B activ = activates the human PKA-R2B holoenzyme complex. P22694+P31323. PKA-R2B holoenzyme dissociation, Cy5-IP20 fluorescence polarization; R2B truncated from residue 108, S112A mutant; 0% DMSO only, 100% 113 µM cGMP. activation, % at 11.4 µM. 340,000 compounds, 0.079% hits. AID 504700;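 active means activation above a cutoff set at the mean over all compounds plus 3 SD, cut at about 18% in these data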;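 further: higher means more holoenzyme dissociation and a rise in polarization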
NTR1 ag = agonists of human neurotensin receptor NTR1 | P30989 | AID 493036 | NTR1-U2OS beta-arrestin-GFP spot imaging, agonist mode | 330,000 compounds, 0.17% hits | activation, % at 20 µM;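 active means activation at or above 40% of the spot to cytoplasm intensity ratio, with at least 20 cells analyzed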;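 further: 0% = DMSO without peptide and 100% = 100 nM NTR1 peptide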
dFosB act = activators of mouse delta FosB homodimer; P13346; AID 493131; purified delta FosB, TAMRA-CDK5 oligo fluorescence polarization; percent of positive-control signal above neutral wells; activation, % at 25 µM; 340,000 compounds, 0.99% hits;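 active means mean activation above about 17%, with every replicate also reaching it, limit read from the data, passing the limit was not always enough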
Target sequence (P13346 whole entry, looked up): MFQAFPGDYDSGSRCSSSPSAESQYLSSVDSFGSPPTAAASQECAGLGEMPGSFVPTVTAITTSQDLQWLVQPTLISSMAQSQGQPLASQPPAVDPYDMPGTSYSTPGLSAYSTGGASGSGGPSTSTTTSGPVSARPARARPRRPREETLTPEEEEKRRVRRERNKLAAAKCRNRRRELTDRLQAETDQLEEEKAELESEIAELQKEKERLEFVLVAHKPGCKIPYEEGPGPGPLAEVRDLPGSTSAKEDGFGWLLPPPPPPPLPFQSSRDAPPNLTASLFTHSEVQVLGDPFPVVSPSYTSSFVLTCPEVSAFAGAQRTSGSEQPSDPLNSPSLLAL
The depositor's hits bear a star; · = no result given; + = active, no number.

SMILES	PKA-R1A act	CAL PDZ FP-1	CAL PDZ FP-2	PKA-R2B activ	NTR1 ag	dFosB act
COc1cccc(NC(=S)Nc2cc(C)cc(C)n2)c1	-2.5	-0.4	-0.4	-2.4	1.7	-7.6
Cc1ccc(S(=O)(=O)N2CCCCC2)cc1NC(=O)COC(=O)C1(C)CC1(Cl)Cl (centres undefined)	2.8	-0.1	66.8*	-1.4	3.7	-11.5
Cc1cccc(NC(=O)CCNC(=O)c2ccc(Br)cc2)c1	-4.7	-0.8	47.2*	3.3	-0.4	-6.7
COc1ccc(CN(C(=O)c2ccco2)c2ccc(C)c(C)c2)cc1	-12.2	-0.2	30.9*	-4.7	1.8	-8.0
COc1ccc(NC(=S)N(CCCN2CCCC2)Cc2cccn2Cc2ccc(Cl)cc2)cc1Cl	4.2	-5.8	-6.9	0.8	17.8	47.8*
NC1=NC(c2ccc(F)cc2)n2c(nc3ccccc32)N1 (centres undefined)	0.0	-0.4	-5.6	-8.6	1.1	1.9
CN(CCc1ccccc1)C(=O)CC1C(=O)NCCN1Cc1ccccn1 (centres undefined)	-7.0	·	·	-6.7	·	·
Cc1cc(C)c(S(=O)(=O)N2CCN(C(=O)c3cc4ccccc4o3)CC2)c(C)c1	-8.8	-2.6	-1.0	-2.8	2.8	-1.3
O=C(Nc1ccc2cn[nH]c2c1)c1ccccc1F	-0.9	-1.1	85.1*	2.2	-0.4	-0.3
O=C(COC(=O)C1CC(=O)N(C2CCCCC2)C1)c1ccc(F)cc1 (centres undefined)	-1.4	0.3	-3.1	6.4	-5.4	4.0
Cc1ccc2nc(N(CCN(C)C)C(=O)c3cc(Cl)sc3Cl)sc2c1	-0.8	-3.8	-25.4	-9.1	1.2	1.3
CN(C)CCCN(C(=O)c1ccc(C(=O)c2ccccc2)cc1)c1nc2cc3c(cc2s1)OCO3	4.8	-5.2	-5.6	9.9	15.3	24.6*
CCCCC1CCC(C(=O)N(CCOC)c2c(N)n(CC(C)C)c(=O)[nH]c2=O)CC1 (centres undefined)	-2.1	0.1	61.6*	0.4	2.7	-17.6
Cc1ccc(S(=O)(=O)N2CCOCC2)cc1NC(=O)COC(=O)/C=C/c1ccc(F)cc1	7.6	-0.3	-7.1	-6.4	-0.4	81.2*
Cc1ccc(C(=O)Nc2c(N)nc(SCC(=O)NCC3CCCO3)[nH]c2=O)cc1 (centres undefined)	0.3	-0.5	-1.7	-2.7	-0.5	2.2
CN(C)CCCN(C(=O)c1ccc(Br)s1)c1nc2cc3c(cc2s1)OCCO3	2.1	-5.0	-4.3	-5.0	4.1	23.8*
CC(=O)OCC(=O)C1(O)CCC2C3CC(F)C4=CC(=O)CCC4(C)C3C(=O)CC21C (centres undefined)	10.9	0.4	129.7*	2.1	·	-2.3
Cc1ccc(C(=O)COC(=O)CNC(=O)c2ccc(N3C(=O)c4ccccc4C3=O)cc2)cc1C	9.2	-2.1	-3.2	2.6	1.9	10.2
O=C(NCCc1ccccc1C(F)(F)F)C1CCC(=O)N(CCCN2CCCC2=O)C1 (centres undefined)	-9.5	0.5	51.6*	4.8	-0.4	1.6
Cc1ccc(NC(=S)NCc2ccc(F)cc2)cc1	8.2	0.0	-1.6	0.6	0.7	-13.2
O=[N+]([O-])c1cccc(-c2c[n+]3c(n2-c2ccccc2)SCC3)c1	1.2	-1.3	48.1*	-0.3	-0.3	-3.2
O=C1NCCCCC1NS(=O)(=O)c1ccc(F)c(F)c1 (centres undefined)	-4.9	-0.7	110.1*	-11.7	-0.8	0.0
COc1ccc(NC(=O)C2CCN(S(=O)(=O)c3ccccc3)CC2)cc1	-0.3	-2.4	6.7	-1.0	0.0	-13.2
CCN(CC)C(=O)Cn1cc(C(=O)C(=O)N2CCc3ccccc32)c2ccccc21	0.7	-1.5	46.1*	4.9	1.6	-9.7
C/C(CC(=O)Nc1ccc(N(C)C)cc1)=N\NC(=O)c1ccc(C(C)(C)C)cc1	-7.3	-1.0	5.8	6.7	2.1	-6.3
SMILES	PKA-R1A act	CAL PDZ FP-1	CAL PDZ FP-2	PKA-R2B activ	NTR1 ag	dFosB act
O=C(COC(=O)/C=C/c1ccccc1)NNC(=O)c1ccc([N+](=O)[O-])cc1	-4.2	-1.7	-4.0	-2.8	0.5	1.0
COc1cccc(-n2c(Cc3cc(=O)[nH]c(=O)[nH]3)nnc2SCC(=O)N2CCC(C)CC2)c1	0.8	-0.2	50.1*	2.7	-0.4	-6.9
O=C(N1CCOCC1)N1CCc2ccccc21	-6.0	-0.5	-2.4	3.6	0.5	-0.3
CCOC(=O)C1(C)Oc2ccccc2C(C(=O)OC)=C1C(=O)OC (centres undefined)	-4.2	-0.6	+	0.6	0.7	-6.9
O=C(/C=C/c1ccc(Br)cc1)c1ccc(NC2=NCCCS2)cc1	-8.8	-0.4	-2.3	1.9	11.2	20.1*
Cc1nc(C(F)(F)F)ccc1C(=O)N1CCCCC1	-10.9	0.0	10.4	4.0	0.6	-0.8
Cc1ccc(S(=O)(=O)N(C)C)cc1NC(=O)CSc1ncn[nH]1	-7.4	-1.0	34.4*	0.6	0.3	5.7
C#CCOCCOCCOCCNc1nc(N2CCN(C(=O)[C@H](Cc3cc4ccccc4[nH]3)n3cc([C@@H](N)C(C)CC)nn3)CC2)nc(N2CCN(C(=O)[C@H](CCCCN)n3cc([C@@H](N)CO)nn3)CC2)n1 (some centres undefined)	·	·	·	·	0.9	·
CC1CCc2sc(C(=O)NC3CCN(Cc4ccccc4)CC3)cc2C1 (centres undefined)	0.7	-1.1	-1.3	-5.1	5.1	-13.8
Cc1csc(NC(=O)CSc2ncc(-c3ccccc3)[nH]2)n1	-3.9	-0.8	0.8	6.2	1.4	-5.6
O=C(CCN1C(=O)/C(=C\c2ccccc2)SC1=S)N1CCCCC1	10.3	-0.6	·	6.1	-0.6	-0.5
Cc1ccc(NC(=O)c2ccc(S(=O)(=O)N3CCC(C)CC3)cc2)nc1	5.1	-0.1	47.9*	1.0	2.8	-4.6
O=C(NCc1cccnc1)c1ccc(Cn2c(=S)[nH]c3ccc(Br)cc3c2=O)cc1	-7.6	23.3	+	6.0	0.7	-19.7
C[C@H](OC(=O)NCc1ccc(C(F)(F)F)cc1)[C@@H]1O[C@@]2(C)CCC[C@@H]1O2	13.7	0.7	-3.7	-8.9	3.6	-3.4
CSCCC(NC(=O)c1ccccc1)C(=O)OCC(=O)NCc1ccco1 (centres undefined)	2.1	0.8	-0.5	-12.1	-0.3	3.3
O=C(COc1cc(Cl)ccc1Cl)Nc1nnc(C2CC2)s1	-16.1	-0.5	37.3*	-5.3	-1.0	11.9
O=C(CSc1nc2ccccc2[nH]1)NCC1CCCO1 (centres undefined)	5.5	-2.2	39.7*	-2.5	0.1	-1.0
Cc1ccc2c(c1)C(c1ccccc1)N(C(=O)c1ccccc1[N+](=O)[O-])CC(=O)N2 (centres undefined)	3.9	-0.3	70.5*	-7.3	·	-5.3

Screening results: PubChem BioAssay, several laboratories
